Measured values taken from paper PMC9311154 (British Journal of Clinical Pharmacology, 2022).
Several values for one entry are separate records, joined by “and”; a condition that tells them apart may be missing. Equal values may be shown once. Entries after “also recorded” stand apart in the source; their conditions may differ. Read-outs that look alike come from different tables or passages of the source. Marks after values point to notes of the source that are not given here.

Assays:
[1] = system: activated partial thromboplastin time (aPTT); details: whole blood or plasma, in vitro and ex vivo; cited from earlier work
[2] = BAY 2433334 pharmacokinetics in plasma and urine, Parts A and B; format: in vivo, human; details: for tmax: median (range)
Safety and tolerability [3] = format: in vivo, human
prothrombin time (PT) = test: Prothrombin time; format: in vivo, human; details: compared with placebo
[4] = system: activated partial thromboplastin time (aPTT); test: aPTT; format: in vivo, human
C1 esterase inhibitor = C1 esterase inhibitor activity; format: in vivo, human; details: compared with placebo
Procedure, shortened: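 Healthy men given the oral test compound (25, 50 or 100 mg once daily, or 25 mg twice daily) or placebo: single dose on day 1, washout days 2–3, dosing days 4–11, once-daily dose day 12. C1 esterase inhibitor activity measured in plasma by chromogenic substrate kit on a coagulation analyser, per manufacturer's instructions. Summarised descriptively, with no prespecified formal statistics.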

FXI = FXI concentration; format: in vivo, human; details: compared with placebo
Procedure, shortened: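 Healthy men randomised to the oral test compound (25/50/100 mg once daily or 25 mg twice daily) or placebo. Single dose day 1, washout days 2–3, repeat dosing days 4–11, final dose day 12, after an overnight fast of at least 10 h on profiling days. FXI concentration measured by microtitre-plate ELISA with polyclonal antibodies. Descriptive summary only.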

Safety and tolerability [5] = format: in vivo, human; remark: listed apart in the source
Procedure, shortened: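 Randomised, single-blind, placebo-controlled dose escalation in healthy men, 36 on active and 12 on placebo. Adverse events counted as treatment-emergent if they began or worsened after first study medication, up to 7 days post-treatment. Also assessed: physical examination, vital signs, 12-lead ECG and clinical laboratory tests. All participants dosed at least once were analysed descriptively.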

[6] = animal models; cited from earlier work
[7] = multiple once‐daily dosing for 9 consecutive days
[8] = 25 mg multiple dose + midazolam
[9] = 25 mg treatment sequence, Total (N = 24)
[10] = 75 mg multiple dose + midazolam
[11] = 75 mg treatment sequence, Total (N = 24)

SMILES: CC[C@@H](C(=O)Nc1ccc(C(N)=O)c(F)c1)n1cc(OC)c(-c2cc(Cl)ccc2-n2cc(C(F)(F)F)nn2)cc1=O [BAY 2433334]
- Prolongation of aPTT [1]: concentration‐dependent prolongation
- Dose proportionality of AUC and Cmax in plasma ([2]; 25–100 mg OD, single and multiple dosing, Part A): dose proportional; also recorded: appeared to increase dose proportionally
- arithmetic mean renal elimination (%AE,ur) of unchanged drug ([2]; after multiple dosing): 10.1–13.5%
- RLIN, range ([2]; after once‐daily administration): 1.03–1.08
- arithmetic mean renal elimination (%AE,ur) of unchanged drug ([2]; after single‐dose administration): 7.61–13.4 % of the dose
- geometric mean terminal half‐life (t1/2), range across treatment groups ([2]; day 1): 14.0 to 15.9 h
- tmax ([2]; day 1, 25 mg BID group): 3.00 (1.00–5.98) h
- tmax ([2]; day 1, 25 mg OD): 2.00 (1.48–5.98) h
- tmax ([2]; day 1, 50 mg OD): 2.00 (0.750–4.00) h
- tmax ([2]; day 1, 100 mg OD): 3.97 (1.47–6.00) h
- apparent oral clearance, geometric means ([2]; day 1, across treatment groups): 3.68 to 4.09 L/h
- median time to Cmax, range across treatment groups ([2]; day 1, all treatment groups): 2.00 to 3.97 h
- tmax ([2]; day 12, 25 mg BID): 1.50 (1.00–6.00) h
- tmax ([2]; day 12, 25 mg OD): 4.00 (1.00–6.03) h
- tmax ([2]; day 12, 50 mg OD): 3.00 (0.750–6.05) h
- tmax ([2]; day 12, 100 mg OD): 4.00 (1.50–6.00) h
- apparent oral clearance, geometric means ([2]; day 12, across treatment groups): 3.39 to 4.04 L/h
- mean terminal half‐life (t1/2), range across treatment groups ([2]; day 12, after multiple dosing): 15.8 to 17.8 h
- median time to Cmax, range across once‐daily groups ([2]; day 12, once‐daily dosing): 3.00 to 4.00 h
- RAAUC geometric mean, range [2, 7]: 1.50–1.72
- RACmax geometric mean, range [2, 7]: 1.41–1.63
- Adverse event(s) of special interest (Safety and tolerability [3]; [8]): 0 Number (%)
- Study drug‐related adverse event(s) (Safety and tolerability [3]; [8]): 0 Number (%)
- Study procedure‐related adverse event(s) (Safety and tolerability [3]; [8]): 0 Number (%)
- Adverse event(s) of special interest (Safety and tolerability [3]; 25 mg multiple dose alone): 0 Number (%)
- Study drug‐related adverse event(s) (Safety and tolerability [3]; 25 mg multiple dose alone): 0 Number (%)
- Study procedure‐related adverse event(s) (Safety and tolerability [3]; 25 mg multiple dose alone): 1 (4.2%) Number (%)
- Adverse event(s) of special interest (Safety and tolerability [3]; 25 mg single dose + midazolam): 0 Number (%)
- Study drug‐related adverse event(s) (Safety and tolerability [3]; 25 mg single dose + midazolam): 0 Number (%)
- Study procedure‐related adverse event(s) (Safety and tolerability [3]; 25 mg single dose + midazolam): 0 Number (%)
- Adverse event(s) of special interest (Safety and tolerability [3]; [9]): 0 Number (%)
- Study drug‐related adverse event(s) (Safety and tolerability [3]; [9]): 0 Number (%)
- Study procedure‐related adverse event(s) (Safety and tolerability [3]; [9]): 4 (16.7%) Number (%)
- Adverse event(s) of special interest (Safety and tolerability [3]; [10]): 0 Number (%)
- Study drug‐related adverse event(s) (Safety and tolerability [3]; [10]): 0 Number (%)
- Adverse event(s) of special interest (Safety and tolerability [3]; 75 mg multiple dose alone): 0 Number (%)
- Study drug‐related adverse event(s) (Safety and tolerability [3]; 75 mg multiple dose alone): 0 Number (%)
- Study procedure‐related adverse event(s) (Safety and tolerability [3]; 75 mg multiple dose alone): 0 Number (%)
- Adverse event(s) of special interest (Safety and tolerability [3]; 75 mg single dose + midazolam): 0 Number (%)
- Study drug‐related adverse event(s) (Safety and tolerability [3]; 75 mg single dose + midazolam): 0 Number (%)
- Study procedure‐related adverse event(s) (Safety and tolerability [3]; 75 mg single dose + midazolam): 0 Number (%)
- Adverse event(s) of special interest (Safety and tolerability [3]; [11]): 0 Number (%)
- Study drug‐related adverse event(s) (Safety and tolerability [3]; [11]): 0 Number (%)
- Study procedure‐related adverse event(s) (Safety and tolerability [3]; [11]): 2 (8.3%) Number (%)
- Study drug‐related TEAEs (Safety and tolerability [3]; Part C): No study drug‐related TEAEs
- Participants who discontinued study medication because of TEAEs (Safety and tolerability [3]; Part C, 75 mg): 2 participants
- Effect on PT (absolute and INR values) (prothrombin time (PT)): no effect
- Prolongation of aPTT ([4]; Parts A and B): dose‐dependent prolongation
- first time point at which prolongation of aPTT was apparent ([4]; after dosing): 30 min
- time of maximal aPTT prolongation after dosing ([4]; in vivo): approximately 4 h
- Effect on complement C1 esterase inhibitor activity (C1 esterase inhibitor): no significant effect
- Effect on FXI concentrations (FXI): no significant effect
- Adverse event(s) of special interest: Bleeding (Safety and tolerability [5]; 25 mg BID): 0 Number (%)
- Any adverse event(s) of special interest (Safety and tolerability [5]; 25 mg BID): 1 (11.1%) Number (%)
- Any study drug‐related adverse event(s) (Safety and tolerability [5]; 25 mg BID): 0 Number (%)
- Any study procedure‐related adverse event(s) (Safety and tolerability [5]; 25 mg BID): 2 (22.2%) Number (%)
- TEAE: Medical device site urticaria (Safety and tolerability [5]; 25 mg BID): 1 (11.1%) Number (%)
- Adverse event(s) of special interest: Investigations (Safety and tolerability [5]; 25 mg BID, Glutamate dehydrogenase increased): 1 (11.1%) ^e Number (%)
- Adverse event(s) of special interest: Bleeding (Safety and tolerability [5]; 25 mg OD): 0 Number (%)
- Any adverse event(s) of special interest (Safety and tolerability [5]; 25 mg OD): 1 (11.1%) Number (%)
- Any study drug‐related adverse event(s) (Safety and tolerability [5]; 25 mg OD): 0 Number (%)
- Any study procedure‐related adverse event(s) (Safety and tolerability [5]; 25 mg OD): 1 (11.1%) Number (%)
- TEAE: Medical device site urticaria (Safety and tolerability [5]; 25 mg OD): 0 Number (%)
- Adverse event(s) of special interest: Investigations (Safety and tolerability [5]; 25 mg OD, Amylase increased): 1 (11.1%) ^c Number (%)
- Adverse event(s) of special interest: Bleeding (Safety and tolerability [5]; 50 mg OD): 0 Number (%)
- Any adverse event(s) of special interest (Safety and tolerability [5]; 50 mg OD): 1 (11.1%) Number (%)
- Any study drug‐related adverse event(s) (Safety and tolerability [5]; 50 mg OD): 0 Number (%)
- Any study procedure‐related adverse event(s) (Safety and tolerability [5]; 50 mg OD): 3 (33.3%) Number (%)
- TEAE: Medical device site urticaria (Safety and tolerability [5]; 50 mg OD): 0 Number (%)
- Adverse event(s) of special interest: Investigations (Safety and tolerability [5]; 50 mg OD, Lipase increased): 1 (11.1%) ^d Number (%)
- Adverse event(s) of special interest: Bleeding (Safety and tolerability [5]; 100 mg OD): 0 Number (%)
- Any adverse event(s) of special interest (Safety and tolerability [5]; 100 mg OD): 1 (11.1%) Number (%)
- Any study procedure‐related adverse event(s) (Safety and tolerability [5]; 100 mg OD): 1 (11.1%) Number (%)
- TEAE: Medical device site urticaria (Safety and tolerability [5]; 100 mg OD): 1 (11.1%) Number (%)
- Any study drug‐related adverse event(s) (Safety and tolerability [5]; 100 mg OD, Headache): 2 Number (%) and 2 (22.2%) ^b Number (%)
- Adverse event(s) of special interest: Investigations (Safety and tolerability [5]; 100 mg OD, Lipase increased): 1 (11.1%) ^d Number (%)
- Adverse events leading to discontinuation (Safety and tolerability [5]; Parts A or B): No adverse events leading to discontinuation
- Adverse event(s) of special interest: Bleeding (Safety and tolerability [5]; Total BAY 2433334 (n = 36)): 0 Number (%)
- Adverse event(s) of special interest: Investigations (Safety and tolerability [5]; Total BAY 2433334 (n = 36)): 4 (11.1%) Number (%)
- Any adverse event(s) of special interest (Safety and tolerability [5]; Total BAY 2433334 (n = 36)): 4 (11.1%) Number (%)
- Any study drug‐related adverse event(s) (Safety and tolerability [5]; Total BAY 2433334 (n = 36)): 2 (5.6%) Number (%)
- Any study procedure‐related adverse event(s) (Safety and tolerability [5]; Total BAY 2433334 (n = 36)): 7 (19.4%) Number (%)
- TEAE: Medical device site urticaria (Safety and tolerability [5]; Total BAY 2433334 (n = 36)): 2 (5.6%) Number (%)
- Adverse events related to bleeding (Safety and tolerability [5]; all study parts): no clinically relevant adverse events related to bleeding
- Serious adverse events (Safety and tolerability [5]; all study parts): no serious adverse events were reported
- Tolerability (Safety and tolerability [5]; all study parts): well tolerated
- Effects on vital signs, ECG or clinical laboratory investigations (Safety and tolerability [5]; other than the anticipated prolongation of aPTT): No clinically relevant effects
- Reduction in thrombus weight [6]: dose‐dependent reductions
